From ChEMBL document CHEMBL1152488, “Synthesis and evaluation of pyrido[1,2-a]pyrimidines as inhibitors of nitric oxide synthases” (Eur J Med Chem, 2009)

Key:
[1] = biological target: T1, Nitric oxide synthase 3 (Homo sapiens) (UniProt P29474); assay: Inhibition of human eNOS assessed as residual activity at 100 uM by Griess assay relative to control
T1 sequence (whole entry): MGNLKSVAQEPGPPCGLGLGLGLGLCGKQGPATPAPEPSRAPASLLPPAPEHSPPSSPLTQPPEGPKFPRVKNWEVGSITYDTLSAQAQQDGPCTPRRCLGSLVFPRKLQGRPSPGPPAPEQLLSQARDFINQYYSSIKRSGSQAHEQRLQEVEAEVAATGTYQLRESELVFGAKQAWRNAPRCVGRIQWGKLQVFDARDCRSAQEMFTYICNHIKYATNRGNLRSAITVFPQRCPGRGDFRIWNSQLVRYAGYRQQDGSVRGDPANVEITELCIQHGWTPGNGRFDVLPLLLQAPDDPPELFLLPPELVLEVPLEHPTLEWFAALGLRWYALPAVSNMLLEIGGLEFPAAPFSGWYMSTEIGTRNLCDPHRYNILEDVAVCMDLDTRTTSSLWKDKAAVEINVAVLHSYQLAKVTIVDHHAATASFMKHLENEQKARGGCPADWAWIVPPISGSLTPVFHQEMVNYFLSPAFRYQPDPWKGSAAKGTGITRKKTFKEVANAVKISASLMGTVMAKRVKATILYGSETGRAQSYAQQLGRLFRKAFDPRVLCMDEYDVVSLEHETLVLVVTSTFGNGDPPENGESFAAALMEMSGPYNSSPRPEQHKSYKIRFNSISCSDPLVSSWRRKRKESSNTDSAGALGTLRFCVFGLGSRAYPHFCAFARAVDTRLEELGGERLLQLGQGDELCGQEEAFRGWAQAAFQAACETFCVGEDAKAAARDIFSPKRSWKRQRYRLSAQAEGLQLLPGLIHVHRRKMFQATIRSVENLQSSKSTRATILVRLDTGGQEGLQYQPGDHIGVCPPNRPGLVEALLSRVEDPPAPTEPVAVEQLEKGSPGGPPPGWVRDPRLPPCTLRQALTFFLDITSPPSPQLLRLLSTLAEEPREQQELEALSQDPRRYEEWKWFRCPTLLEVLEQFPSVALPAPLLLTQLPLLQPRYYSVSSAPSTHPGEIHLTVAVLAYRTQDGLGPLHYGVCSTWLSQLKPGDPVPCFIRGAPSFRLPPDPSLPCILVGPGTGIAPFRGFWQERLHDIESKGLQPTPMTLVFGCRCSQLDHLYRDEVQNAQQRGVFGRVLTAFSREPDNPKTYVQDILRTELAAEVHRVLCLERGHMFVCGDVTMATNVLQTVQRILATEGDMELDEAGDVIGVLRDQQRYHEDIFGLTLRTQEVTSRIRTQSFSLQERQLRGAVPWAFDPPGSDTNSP
Outline: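 Human eNOS expressed in Pichia pastoris. Incubated 20 min at 37 °C in triethanolamine pH 7.5 with 0.5 mM Ca2+, CaM, H4B 10 µM, FAD/FMN 5 µM, NADPH 0.5 mM, L-arginine 1 mM and compound at 100 µM final. Nitrite read by Griess (543 nm) after LDH/pyruvate NADPH removal; % of 1% DMSO control from 5 experiments.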

[2] = biological target: Nitric oxide synthase, inducible (Homo sapiens) (UniProt P35228); assay: Inhibition of human iNOS expressed in insect Sf9 cells assessed as residual activity at 100 uM by Griess assay relative to control
Sequence of Nitric oxide synthase, inducible (Homo sapiens) (P35228 whole entry): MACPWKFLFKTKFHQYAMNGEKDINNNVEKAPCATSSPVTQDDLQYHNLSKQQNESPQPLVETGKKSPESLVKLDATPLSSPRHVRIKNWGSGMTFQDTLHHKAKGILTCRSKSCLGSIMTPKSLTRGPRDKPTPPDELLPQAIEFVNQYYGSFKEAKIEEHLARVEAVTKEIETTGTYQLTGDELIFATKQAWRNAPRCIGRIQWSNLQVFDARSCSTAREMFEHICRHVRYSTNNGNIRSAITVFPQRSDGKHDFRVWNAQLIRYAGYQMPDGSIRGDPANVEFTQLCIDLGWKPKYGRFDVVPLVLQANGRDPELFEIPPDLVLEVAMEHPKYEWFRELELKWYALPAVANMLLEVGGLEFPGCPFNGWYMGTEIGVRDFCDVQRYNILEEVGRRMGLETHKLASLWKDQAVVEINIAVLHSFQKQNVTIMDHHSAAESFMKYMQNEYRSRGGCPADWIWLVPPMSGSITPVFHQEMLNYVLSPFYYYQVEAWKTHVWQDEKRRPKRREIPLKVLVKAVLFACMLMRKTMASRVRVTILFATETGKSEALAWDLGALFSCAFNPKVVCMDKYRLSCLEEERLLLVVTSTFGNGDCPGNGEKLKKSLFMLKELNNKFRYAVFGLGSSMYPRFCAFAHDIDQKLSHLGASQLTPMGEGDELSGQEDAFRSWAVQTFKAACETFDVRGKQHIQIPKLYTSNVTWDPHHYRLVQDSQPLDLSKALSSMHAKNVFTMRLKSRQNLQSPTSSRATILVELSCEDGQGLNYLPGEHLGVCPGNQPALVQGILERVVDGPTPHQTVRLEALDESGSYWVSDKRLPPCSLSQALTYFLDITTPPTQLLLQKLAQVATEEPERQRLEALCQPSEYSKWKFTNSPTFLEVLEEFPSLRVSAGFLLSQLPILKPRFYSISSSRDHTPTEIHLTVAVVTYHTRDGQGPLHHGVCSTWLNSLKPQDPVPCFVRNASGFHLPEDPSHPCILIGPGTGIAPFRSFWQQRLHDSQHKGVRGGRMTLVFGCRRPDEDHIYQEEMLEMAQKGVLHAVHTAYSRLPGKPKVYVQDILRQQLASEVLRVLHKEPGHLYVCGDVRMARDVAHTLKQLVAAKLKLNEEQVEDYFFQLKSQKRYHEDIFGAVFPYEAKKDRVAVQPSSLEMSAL
Outline: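 Human iNOS made in Sf9 cells, incubated at 37 °C for 20 min in 50 mM triethanolamine pH 7.5 with 1 mM Mg2+, FAD/FMN 5 µM each, 0.5 mM NADPH, 10 µM H4B, CaM and 1 mM L-arginine. Compound 100 µM final. NADPH cleared with lactate dehydrogenase/pyruvate before Griess reaction (543 nm). Residual activity relative to 1% DMSO control; mean of 5 experiments.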

[3] = biological target: T2, Nitric oxide synthase 3 (Bos taurus) (UniProt P29473); assay: Inhibition of bovine eNOS expressed in insect Sf9 cells assessed as residual activity at 100 uM by Griess assay relative to control
T2 sequence (whole entry): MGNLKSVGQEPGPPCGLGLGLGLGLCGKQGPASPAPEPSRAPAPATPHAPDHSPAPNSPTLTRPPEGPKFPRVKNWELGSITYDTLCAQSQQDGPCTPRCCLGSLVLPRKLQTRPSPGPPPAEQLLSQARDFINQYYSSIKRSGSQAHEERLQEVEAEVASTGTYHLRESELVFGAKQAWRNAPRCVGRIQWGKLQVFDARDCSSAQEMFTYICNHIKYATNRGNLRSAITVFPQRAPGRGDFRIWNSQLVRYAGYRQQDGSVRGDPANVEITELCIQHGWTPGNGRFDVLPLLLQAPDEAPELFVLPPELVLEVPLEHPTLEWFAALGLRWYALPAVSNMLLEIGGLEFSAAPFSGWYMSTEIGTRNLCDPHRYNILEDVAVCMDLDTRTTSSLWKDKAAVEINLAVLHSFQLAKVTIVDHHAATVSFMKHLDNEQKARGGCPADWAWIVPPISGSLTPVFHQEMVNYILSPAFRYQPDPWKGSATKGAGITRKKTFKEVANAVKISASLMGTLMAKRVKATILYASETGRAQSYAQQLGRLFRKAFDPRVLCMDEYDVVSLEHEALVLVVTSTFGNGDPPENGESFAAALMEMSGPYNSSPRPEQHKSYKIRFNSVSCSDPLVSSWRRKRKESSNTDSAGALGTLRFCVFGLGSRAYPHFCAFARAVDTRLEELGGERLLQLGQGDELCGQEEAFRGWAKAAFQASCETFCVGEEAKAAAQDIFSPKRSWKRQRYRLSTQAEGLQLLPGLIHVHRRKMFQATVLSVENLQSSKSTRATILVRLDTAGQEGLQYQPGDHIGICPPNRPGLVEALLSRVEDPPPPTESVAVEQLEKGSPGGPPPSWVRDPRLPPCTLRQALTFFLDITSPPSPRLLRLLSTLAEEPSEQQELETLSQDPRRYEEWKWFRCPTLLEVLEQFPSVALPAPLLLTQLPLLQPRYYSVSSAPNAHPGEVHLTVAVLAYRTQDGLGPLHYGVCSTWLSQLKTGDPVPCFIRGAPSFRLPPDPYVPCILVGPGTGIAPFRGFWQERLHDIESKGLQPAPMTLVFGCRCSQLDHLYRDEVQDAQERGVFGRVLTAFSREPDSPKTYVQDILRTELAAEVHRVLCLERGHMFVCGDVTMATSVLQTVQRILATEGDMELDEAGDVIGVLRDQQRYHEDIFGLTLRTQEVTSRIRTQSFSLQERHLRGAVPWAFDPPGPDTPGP
Outline: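 Bovine eNOS from Sf9 cells. Reaction: triethanolamine buffer pH 7.5, 0.5 mM Ca2+, 10 µg/ml CaM, 10 µM H4B, FAD, FMN, 0.5 mM NADPH, 1 mM L-arginine, with 100 µM compound, 20 min at 37 °C. After NADPH removal by LDH/pyruvate, nitrite measured by Griess at 543 nm. Expressed as % residual activity versus 1% DMSO control, 5 experiments.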

[4] = biological target: T3, Nitric oxide synthase, inducible (Mus musculus) (UniProt P29477); assay: Inhibition of mouse iNOS expressed in insect Sf9 cells assessed as residual activity at 100 uM by Griess assay relative to control
T3 sequence (whole entry): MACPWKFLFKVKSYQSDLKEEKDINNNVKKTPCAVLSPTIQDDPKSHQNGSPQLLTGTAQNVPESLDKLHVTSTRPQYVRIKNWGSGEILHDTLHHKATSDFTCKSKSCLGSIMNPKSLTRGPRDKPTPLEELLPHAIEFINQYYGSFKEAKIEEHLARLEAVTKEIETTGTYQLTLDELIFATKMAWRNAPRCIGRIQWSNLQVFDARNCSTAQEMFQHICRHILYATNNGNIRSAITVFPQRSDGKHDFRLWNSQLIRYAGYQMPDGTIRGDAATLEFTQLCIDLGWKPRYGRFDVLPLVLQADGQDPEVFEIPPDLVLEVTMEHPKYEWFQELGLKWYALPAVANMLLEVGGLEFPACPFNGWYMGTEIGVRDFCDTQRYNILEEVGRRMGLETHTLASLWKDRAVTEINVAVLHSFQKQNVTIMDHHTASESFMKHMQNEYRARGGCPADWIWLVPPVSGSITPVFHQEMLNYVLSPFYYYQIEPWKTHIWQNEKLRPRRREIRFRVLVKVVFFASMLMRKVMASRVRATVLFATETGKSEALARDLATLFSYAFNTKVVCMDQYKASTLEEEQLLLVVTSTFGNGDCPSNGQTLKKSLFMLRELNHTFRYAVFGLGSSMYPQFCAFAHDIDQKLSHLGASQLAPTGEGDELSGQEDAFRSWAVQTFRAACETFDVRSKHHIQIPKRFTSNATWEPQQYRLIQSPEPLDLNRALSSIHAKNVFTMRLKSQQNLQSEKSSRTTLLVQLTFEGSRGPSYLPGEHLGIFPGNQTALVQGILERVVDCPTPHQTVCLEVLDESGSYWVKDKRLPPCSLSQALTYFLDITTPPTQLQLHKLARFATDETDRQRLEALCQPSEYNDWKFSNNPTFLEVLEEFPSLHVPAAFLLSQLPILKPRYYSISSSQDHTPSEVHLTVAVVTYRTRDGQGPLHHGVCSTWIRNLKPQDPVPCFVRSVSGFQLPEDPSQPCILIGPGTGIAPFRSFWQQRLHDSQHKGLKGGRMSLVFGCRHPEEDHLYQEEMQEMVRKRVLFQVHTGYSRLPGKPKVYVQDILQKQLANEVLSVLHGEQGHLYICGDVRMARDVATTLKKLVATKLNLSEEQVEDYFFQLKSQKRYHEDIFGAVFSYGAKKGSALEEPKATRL
Outline: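 Murine iNOS produced in Sf9 insect cells. Buffer: 50 mM triethanolamine pH 7.5, 1 mM CHAPS, 10 mM 2-mercaptoethanol, 0.5 mM EDTA. Additions: 1 mM Mg2+, 5 µM FAD, 5 µM FMN, 0.5 mM NADPH, 10 µM H4B, 10 µg/ml CaM, 1 mM L-arginine. Compound at 100 µM final, 37 °C for 20 min. NADPH removed with LDH/pyruvate, then Griess read at 543 nm. Values are % of 1% DMSO control, 5 experiments.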

[5] = Lipophilicity, log D at pH 7.4 by HPLC method; details: buffer

Activity [1] | Activity [2] | Activity [3] | Activity [4] | logD [5] | Compound
46% | 101% | – | – | – | COc1ccc(COc2ccc(C(=O)C3CN=C4C=C(C)C=CN4C3)cc2)cc1 (stereo not drawn)
– | – | 87% | 97% | – | CCOc1ccc(C(=O)C2CN=C3C=C(C)C=CN3C2)cc1 (stereo not drawn)
6% | 80% | – | – | 1.9 | COc1ccc2cc(C(=O)C3CN=C4C=CC=C(C)N4C3)ccc2c1 (stereo not drawn)
– | – | 92% | 103% | – | CC1=CC=CN2CC(C(=O)c3ccccc3)CN=C12 (stereo not drawn)
– | – | 93% | 100% | 1.6 | CC1=CC=CN2CC(C(=O)c3ccc(C)cc3)CN=C12 (stereo not drawn)
75% | 54% | – | – | – | CC1=CC2=NCC(C(=O)c3ccc(C#N)cc3)CN2C=C1 (stereo not drawn)
94% | 93% | – | – | – | CC1=CC2=NCC(C(=O)c3ccc(C(=O)O)cc3)CN2C=C1 (stereo not drawn)
121% | 95% | – | – | 1.9 | COc1ccc2cc(C(=O)C3CN=C4C=C(C)C=C(C)N4C3)ccc2c1 (stereo not drawn)
50% | 29% | – | – | – | Cc1ccnc(N)c1
91% | 98% | – | – | – | CC1=CC2=NCC(C(=O)c3ccc(-c4ccc(C(=O)O)cc4)cc3)CN2C=C1 (stereo not drawn)
– | – | 93% | 104% | 1.5 | CC1=CC=CC2=NCC(C(=O)c3ccccc3)CN12 (stereo not drawn)
42% | 70% | – | – | – | CC1=CC2=NCC(C(=O)c3ccc(C4CCCCC4)cc3)CN2C=C1 (stereo not drawn)
46% | 85% | – | – | – | CC1=CC2=NCC(C(=O)c3ccc(-c4ccc(F)cc4)cc3)CN2C=C1 (stereo not drawn)
75% | 73% | – | – | – | CC1=CC2=NCC(C(=O)c3ccc(OCc4ccccc4)cc3)CN2C=C1 (stereo not drawn)
79% | 67% | – | – | – | O=C(c1ccc(F)cc1)C1CN=C2C=CC=CN2C1 (stereo not drawn)
83% | 47% | – | – | – | Cc1cccc(N)n1
– | – | 86% | 105% | – | COc1cc(C(=O)C2CN=C3C=CC=CN3C2)cc(OC)c1OC (stereo not drawn)
46% | 30% | – | – | – | CC1=CC2=NCC(C(=O)c3ccc(O)cc3)CN2C=C1 (stereo not drawn)
– | – | 90% | 100% | 1.5 | COc1ccc(C(=O)C2CN=C3C=CC=CN3C2)cc1 (stereo not drawn)
12% | 7% | – | – | – | Cc1cc(C)nc(N)c1
86% | 96% | – | – | – | CC1=CC2=NCC(C(=O)c3ccc(-c4ccc(O)cc4)cc3)CN2C=C1 (stereo not drawn)
20% | 86% | – | – | 2.1 | CC1=CC=CC2=NCC(C(=O)c3ccc(-c4ccccc4)cc3)CN12 (stereo not drawn)
– | – | 91% | 123% | 1.4 | COc1ccc(C(=O)C2CN=C3C=CC=CN3C2)cc1OC (stereo not drawn)
75% | 88% | – | – | 2.1 | CC1=CC=CC2=NCC(C(=O)c3ccc4cc(C)ccc4c3)CN12 (stereo not drawn)

Compound | Activity [1] | Activity [2] | Activity [3] | Activity [4] | logD [5]
Nc1ccccn1 | 94% | 95% | – | – | –
